# Screening results from PubChem BioAssay.
# The list is not random: actives were taken first. Their share in the collection is about 2.6%.
# MEKK3 PB1 HTS – modulators of MEKK3-MEK5 PB1 binding, primary screen, biochemical, wildtype MEKK3, multiplex bead flow cytometry, Alexa488-MEK5. Mitogen-activated protein kinase kinase kinase 3 (Homo sapiens), Q99759. bead-based flow cytometry, Alexa488-MEK5 binding to MEKK3; actives lie on both sides; 0 = blocked by unlabeled MEK5, 100 = vehicle. binding response (% of control), % at 10 µM. hit rate 1.4% among 290,000;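 active = binding response more than 3 SD above or below the average of its plate-row segment, actives on both sides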;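 note: Alexa488 bead fluorescence after subtracting the streptavidin-only scavenger bead signal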
# Target sequence (Q99759 whole entry, looked up): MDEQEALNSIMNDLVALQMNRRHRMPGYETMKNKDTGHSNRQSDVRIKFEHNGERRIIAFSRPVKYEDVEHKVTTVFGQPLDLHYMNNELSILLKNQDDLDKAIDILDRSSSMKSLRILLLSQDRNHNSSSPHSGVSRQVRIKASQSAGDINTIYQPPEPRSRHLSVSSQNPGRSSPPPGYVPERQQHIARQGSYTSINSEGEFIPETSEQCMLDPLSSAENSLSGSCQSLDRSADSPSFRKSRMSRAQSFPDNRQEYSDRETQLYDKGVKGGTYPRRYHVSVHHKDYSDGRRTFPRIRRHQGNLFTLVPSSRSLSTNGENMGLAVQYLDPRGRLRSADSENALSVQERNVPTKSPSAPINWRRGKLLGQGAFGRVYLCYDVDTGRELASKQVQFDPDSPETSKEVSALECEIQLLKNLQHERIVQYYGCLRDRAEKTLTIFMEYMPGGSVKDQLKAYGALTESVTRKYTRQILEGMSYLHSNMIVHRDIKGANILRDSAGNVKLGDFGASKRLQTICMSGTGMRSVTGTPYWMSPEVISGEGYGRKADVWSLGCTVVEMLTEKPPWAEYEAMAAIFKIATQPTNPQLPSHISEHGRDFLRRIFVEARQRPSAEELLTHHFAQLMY
# Lipid droplet – inhibitors of hepatocyte lipid droplet formation, primary screen, imaging, high-throughput imaging, BODIPY stain | hit rate 0.4% among 240,000 | inhibition, % at 6.5 µM | AID 1656, 2009 | AML12 mouse hepatocytes, oleate lipid droplets;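 active = lipid droplet intensity inhibited by at least 50%, with more than 500 cells counted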
#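 Test system: AML12 hepatocytes (mouse); reagent: oleate loading, 100 µM; dosing: one dose, 6.5 µM compound; incubation: overnight exposure; signal: fluorescence imaging, 20x objective, two fields per well; read-out basis: % inhibition of corrected integrated BODIPY droplet signal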
# MEKK2mut PB1 HTS – MEK5 binding signal on mutant MEKK2 PB1, primary screen, biochemical, multiplex bead flow cytometry, Alexa488-MEK5. Alexa488-MEK5 binding to MEKK2 mutant. percent response, % at 10 µM. hit rate 0.35% among 290,000; in the data active = percent response above about 24%, passing the limit was not always enough
# MEKK2 WT-MEK5 – modulators of MEK5 binding to wildtype MEKK2, primary screen, biochemical, multiplex bead flow cytometry, Alexa488-MEK5; Mitogen-activated protein kinase kinase kinase 2 (Homo sapiens), Q9Y2U5; Alexa488-MEK5 binding to MEKK2 WT; actives lie on both sides; binding response (% of control), % at 10 µM; hit rate 1.1% among 290,000; AID 1531, 2009; in the data active = binding response below about 67% or above about 130%
# MEKK2wt confirm – modulators of MEK5 binding to wildtype MEKK2, confirmation, biochemical, single concentration, multiplex bead flow cytometry | Alexa488-MEK5 binding to MEKK2 WT; actives lie on both sides | shares compounds with MEKK3 PB1 HTS | AID 1892, 2009 | hit rate 2.4% among 5,900 | binding response (% of control), % at 10 µM; in the data active = binding response below about 16% or above about 210%; inactive = in between
# MEKK2mut confirm – mutant MEKK2 PB1-MEK5 binding signal retest – biochemical, single concentration, multiplex bead flow cytometry, confirmation; shares compounds with MEKK3 PB1 HTS; Alexa488-MEK5 binding to MEKK2 mutant; percent response, % at 10 µM; hit rate 2% among 5,900; in the data active = percent response mostly above about 71%, no sharp cut-off; inactive = mostly below about 38%;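 note: higher means compound restores mutant binding toward wildtype level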
# MEKK3-MEK5 inh – MEKK3 wild-type PB1 binding to MEK5, inhibitors, confirmation, biochemical, bead multiplex flow cytometry, single concentration, wildtype. shares compounds with MEKK3 PB1 HTS. Alexa488-MEK5 binding to MEKK3; hits give low values. binding response (% of control), % at 10 µM. hit rate 1.8% among 5,900. AID 1894, 2009;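 active = binding response below 72% of control, or above a set upper limit, though filed actives all read lower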;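 note: 100% = DMSO only wells and 0% = binding blocked by excess unlabeled MEK5; lower values mean stronger disruption of MEK5 binding to MEKK3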
# The depositor's hits bear a star; / = not tested or not shown; [ ] = remark or other dose.
SMILES,MEKK3 PB1 HTS,Lipid droplet,MEKK2mut PB1 HTS,MEKK2 WT-MEK5,MEKK2wt confirm,MEKK2mut confirm,MEKK3-MEK5 inh
CN(C(=O)Cn1nc(Cl)ccc1=O)C1CCCN(Cc2ccccc2F)C1 (stereo not drawn),104,-19,3,106,/,/,/
COc1cccc(N2C(=O)C3C(C2=O)C2C=CC3C23CC3)c1 (stereo not drawn),115,0,19,113,/,/,/
CCOC(=O)N1CCC(NC(=O)CC2C(=O)NCCN2Cc2ccccc2F)CC1 (stereo not drawn),101,-11,2,104,/,/,/
Nc1ccc(N(CCO)CCO)cc1,92,-2,-4,96,/,/,/
O=C(C[n+]1cc(-c2ccccc2)n2c1CCC2)Nc1nc(-c2ccc(F)cc2)cs1,108,6,43,181*,172,36,103
N#Cc1c(C(F)(F)F)cc(-c2ccccc2)[nH]c1=O,127*,/,4,122,106,5,107
Cc1ccc(N(CC(=O)NC2CCCCC2)C(=O)CNC(=O)c2ccco2)cc1C,103,-5,-1,95,/,/,/
CNNC(=S)Nc1cccc(SC)c1,95,-59,3,100,/,/,/
CCN1CCN(C(=O)c2cc(COc3ccc(F)cc3F)on2)[C@@H](C)C1=O,101,0,-9,96,/,/,/
Cc1ccc(S(=O)(=O)NC2=NCN(C(C)C)CN2)cc1,104,-1,1,107,/,/,/
Cc1ccc(C(C(=O)NC2CCCC2)N(Cc2cccs2)C(=O)CNC(=O)c2cccs2)o1 (stereo not drawn),92,/,4,103,/,/,/
CCc1ccc(OCCOCC(O)CNC2CCCC2)cc1 (stereo not drawn),102,-10,13,108,/,/,/
COc1ccc2cc3cc(C(=O)Nc4cc(OC)c(OC)c(OC)c4)oc3nc2c1,93,28,1,98,/,/,/
CC(NS(=O)(=O)/C=C/c1ccccc1)c1ccccc1 (stereo not drawn),77,-19,-11,85,/,/,/
O=C(Nc1nc(-c2ccccc2)c(C(=O)c2ccccc2)s1)c1ccc(S(=O)(=O)N2CCCC2)cc1,135*,-18,0,102,100,-9,101
Cc1ccc(/C=c2/sc3nnc(-c4ccccc4Cl)n3c2=O)o1,102,/,0,94,/,/,/
CCS(=O)(=O)N1N=C(c2cccc(NS(C)(=O)=O)c2)CC1c1ccccc1 (stereo not drawn),/,10,/,/,/,/,/
CCOC(=O)c1c(C)n(C)c2ccc(OC(=O)c3ccc([N+](=O)[O-])cc3)cc12,138*,3,-1,103,102,3,103
O=C(CSCc1ccccc1)N=Nc1c(O)[nH]c2ccccc12,103,-5,-1,102,/,/,/
Cc1ccccc1C(=O)c1cccn1CC(=O)NCCN1CCN(c2cccc(C)c2C)CC1,104,-4,10,144*,133,25,107
Cc1ccc(CNC(=O)C(=O)NCC2OCCN2C(=O)c2cccs2)cc1 (stereo not drawn),135*,-4,0,103,104,2,105
N#Cc1cccc(NC(=O)CCNS(=O)(=O)c2ccc3[nH]c(=O)oc3c2)c1,105,11,12,108,/,/,/
O=C(Nc1cc(Sc2nc3ccccc3s2)cc([N+](=O)[O-])c1)c1cccc(F)c1F,103,-6,30,118,/,/,/
COc1cc(CCCN2C(=S)NC[C@@H]2c2ccccc2)cc(OC)c1OC,80*[inhibitor],-14,0,97,107,9,108
CCOc1ccc(NCc2cccn2-c2nnc(N3CCC(C(=O)NCCCN4CCCCC4)CC3)s2)cc1,101,-7,10,125,/,/,/
SMILES,MEKK3 PB1 HTS,Lipid droplet,MEKK2mut PB1 HTS,MEKK2 WT-MEK5,MEKK2wt confirm,MEKK2mut confirm,MEKK3-MEK5 inh
CC1(C)C2CCC1(C)C1(C2)NC(=O)c2ccccc2O1 (stereo not drawn),83,-18,-4,85,/,/,/
Cc1cc(N2CCCC2)n2nc(C)nc2n1,117,0,-1,105,/,/,/
Cc1ccc(-c2nc(N)sc2CC(=O)OCC(=O)N2C(C)CCCC2C)cc1 (stereo not drawn),140*,-4,1,111,98,-5,101
CC1(C)CC(=O)/C(=C(/O)Cc2ccccc2)C(=NCCc2ccccc2)C1,128*,-20,-1,98,104,-1,108
Cc1cc(-c2cc(N)n(-c3ccccc3)n2)c(C)n1C1CCCC1,89,/,-34,-5.0*[inhibitor],99,4,102
Cc1cc(NC(=O)COC(=O)C2CC(=O)N(c3cccc(Cl)c3)C2)no1 (stereo not drawn),99,-51,4,105,/,/,/
COc1ccc(NC(=O)C2CCN(S(=O)(=O)c3ccc4c(c3)CC(C)N4C(C)=O)CC2)c(OC)c1 (stereo not drawn),98,-6,3,98,/,/,/
CCN(CC)c1ccc(/C=c2\sc3nnc(-c4ccccc4Cl)n3c2=O)cc1,84,4,22,44*[inhibitor],65,-29,78
O=C(CSc1cccc(C(F)(F)F)c1)NC(=O)c1ccccc1,146*,-5,0,104,111,8,111
Cc1ccc(C)c(NC(=S)NNC(=O)c2csc(C)c2C)c1,2.0*[inhibitor],5,1,2.0*[inhibitor],104,-2,105
C=CCc1c(OC(C)=O)c2ccccc2n(C)c1=O,147*,-2,0,104,106,3,106
O=C(Cn1cnc2ccccc21)N/N=C/c1ccccc1[N+](=O)[O-],138*,19,0,105,99,0,97
CCOc1cc(/C=N/N=C(N)N)ccc1OCc1ccc(Cl)cc1,104,3,6,149*,202,63,109
COc1cc(C(=O)Nc2nnc(C)s2)c([N+](=O)[O-])cc1OC,94,-3,-1,95,/,/,/
COC(=O)CN1C(=O)C(C)(C)Oc2ccc(C(=O)Nc3ccccc3F)cc21,103,-12,8,103,/,/,/
Cc1c(CCOC(=O)C2C3CC4CC(C3)CC2C4)sc[n+]1CC(=O)c1ccc(Br)cc1 (stereo not drawn),87,/,21,157*,180,40,105
COc1cc(CO)c(OC)c([N+](=O)[O-])c1,96,1,-12,95,/,/,/
